Results taken from ChEMBL document CHEMBL1156256, “Poly(ethylene glycol) (PEG-400) as an alternative reaction solvent for the synthesis of some new 1-(4-(4'-chlorophenyl)-2-thiazolyl)-3-aryl-5-(2-butyl-4-chloro-1H-imidazol-5yl)-2-pyrazolines and their in vitro antimicrobial evaluation” (2010).
Converted amounts (≈) assume the structure as drawn.

Tests used:
Fusarium verticillioides = assay: Antifungal activity against Fusarium moniliforme MTCC 156 after 24 to 48 hrs by agar diffusion method; type: functional
Procedure, shortened: (§1)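 Fungi grown on potato dextrose agar slants at 27 ± 0.2 °C for 24–48 h until sporulation. Spores suspended in sterile water with 1% Tween-80 and counted by haemocytometer (10⁶ CFU/mL). 0.1 mL spread on 2% agar PDA plates and held at 27 °C for 12 h. Wells then received 0.1 mL of compound at graded concentrations for MIC. Plates refrigerated 20 min for diffusion, then incubated at 27 ± 0.2 °C for […]. Zone read in mm. 1% DMSO used as control.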

Aspergillus niger = assay: Antifungal activity against Aspergillus niger MTCC 281 after 24 to 48 hrs by agar diffusion method; type: functional; procedure, shortened: as §1
Candida albicans = assay: Antifungal activity against Candida albicans MTCC 183 after 24 to 48 hrs by agar diffusion method; type: functional; procedure, shortened: as §1
Bacillus subtilis = assay: Antibacterial activity against Bacillus subtilis MTCC 441 after 24 hrs by agar diffusion method; type: functional; settings: for MIC: Bacillus subtilis, MTCC 441, 24 h
Procedure, shortened: (§2)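 Agar well diffusion following NCCLS. Bacteria kept on nutrient agar slants at 37 ± 0.5 °C for 24 h. Nutrient agar plates seeded with 0.1 mL of culture suspension in 0.85% sterile saline (10⁵ CFU/mL). Plates incubated at 37 ± 0.5 °C for 24 h. Zone of inhibition recorded in mm, and MIC noted. 1% DMSO used as control.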

Penicillium chrysogenum = assay: Antifungal activity against Penicillium chrysogenum MTCC 160 after 24 to 48 hrs by agar diffusion method; type: functional; procedure, shortened: as §1
Trichoderma viride = assay: Antifungal activity against Trichoderma viride MTCC 167 after 24 to 48 hrs by agar diffusion method; type: functional; procedure, shortened: as §1
Staphylococcus aureus = assay: Antibacterial activity against Staphylococcus aureus MTCC 96 after 24 hrs by agar diffusion method; type: functional; settings: for MIC: Staphylococcus aureus, MTCC 96, 24 h; procedure, shortened: as §2
Salmonella enterica = assay: Antibacterial activity against Salmonella typhi MTCC 98 after 24 hrs by agar diffusion method; type: functional, Salmonella enterica subsp. enterica serovar Typhi; settings: for MIC: Salmonella enterica, MTCC 98, 24 h
Procedure, shortened: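 NCCLS agar diffusion. Strain kept on nutrient agar slant at 37 ± 0.5 °C for 24 h. Nutrient agar plates seeded with 0.1 mL of a 10⁵ CFU/mL suspension in sterile 0.85% saline. Plates incubated at 37 ± 0.5 °C for 24 h. Read-out: zone of inhibition (mm) and MIC.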

Escherichia coli = assay: Antibacterial activity against Escherichia coli MTCC 2939 after 24 hrs by agar diffusion method; type: functional; settings: for MIC: Escherichia coli, MTCC 2939, 24 h; procedure, shortened: as §2
[1] = Fusarium verticillioides, MTCC 156
[2] = Penicillium chrysogenum, MTCC 160

| Molecule | inhibition zone (IZ) (Fusarium verticillioides) | MIC (Fusarium verticillioides; [1]) | inhibition zone (IZ) (Aspergillus niger) | MIC (Aspergillus niger; Aspergillus niger, MTCC 281) | inhibition zone (IZ) (Candida albicans) | MIC (Candida albicans; Candida albicans, MTCC 183) | inhibition zone (IZ) (Bacillus subtilis) | MIC (Bacillus subtilis) | inhibition zone (IZ) (Penicillium chrysogenum) | MIC (Penicillium chrysogenum; [2]) | inhibition zone (IZ) (Trichoderma viride) | MIC (Trichoderma viride; Trichoderma viride, MTCC 167) | inhibition zone (IZ) (Staphylococcus aureus) | MIC (Staphylococcus aureus) | inhibition zone (IZ) (Salmonella enterica) | MIC (Salmonella enterica) | inhibition zone (IZ) (Escherichia coli) | MIC (Escherichia coli) | other results |
| --- | --- | --- | --- | --- | --- | --- | --- | --- | --- | --- | --- | --- | --- | --- | --- | --- | --- | --- | --- |
| CCCCc1nc(Cl)c(C2CC(c3cc(C)cc(I)c3O)=NN2c2nc(-c3ccc(Cl)cc3)cs2)[nH]1 (centres undefined) | 10 mm | 50 µg/mL (≈ 76.6 µM) | 14 mm | 25 µg/mL (≈ 38.3 µM) | 11 mm | 50 µg/mL (≈ 76.6 µM) | 12 mm | 50 µg/mL (≈ 76.6 µM) | 12 mm | 25 µg/mL (≈ 38.3 µM) | 14 mm | 25 µg/mL (≈ 38.3 µM) | 15 mm | 25 µg/mL (≈ 38.3 µM) | 15 mm | 25 µg/mL (≈ 38.3 µM) | 14 mm | 50 µg/mL (≈ 76.6 µM) | – |
| CCCCc1nc(Cl)c(C2CC(c3ccc(OC)cc3)=NN2c2nc(-c3ccc(Cl)cc3)cs2)[nH]1 (centres undefined) | 12 mm | 25 µg/mL (≈ 47.5 µM) | 16 mm | 25 µg/mL (≈ 47.5 µM) | 14 mm | 25 µg/mL (≈ 47.5 µM) | 16 mm | 25 µg/mL (≈ 47.5 µM) | 12 mm | 50 µg/mL (≈ 95 µM) | 14 mm | 25 µg/mL (≈ 47.5 µM) | 18 mm | 25 µg/mL (≈ 47.5 µM) | 14 mm | 50 µg/mL (≈ 95 µM) | 16 mm | 25 µg/mL (≈ 47.5 µM) | – |
| CCCCc1nc(Cl)c(C2CC(c3cc(Cl)c(C)c(Br)c3O)=NN2c2nc(-c3ccc(Cl)cc3)cs2)[nH]1 (centres undefined) | 15 mm | 25 µg/mL (≈ 39.1 µM) | 15 mm | 25 µg/mL (≈ 39.1 µM) | 12 mm | 50 µg/mL (≈ 78.1 µM) | 18 mm | 25 µg/mL (≈ 39.1 µM) | 9 mm | 50 µg/mL (≈ 78.1 µM) | 16 mm | 50 µg/mL (≈ 78.1 µM) | 11 mm | 50 µg/mL (≈ 78.1 µM) | 12 mm | 50 µg/mL (≈ 78.1 µM) | 15 mm | 25 µg/mL (≈ 39.1 µM) | – |
| CCCCc1nc(Cl)c(C2CC(c3cc(Cl)c(C)c(I)c3O)=NN2c2nc(-c3ccc(Cl)cc3)cs2)[nH]1 (centres undefined) | 14 mm | 25 µg/mL (≈ 36.4 µM) | 14 mm | 25 µg/mL (≈ 36.4 µM) | 13 mm | 25 µg/mL (≈ 36.4 µM) | 19 mm | 25 µg/mL (≈ 36.4 µM) | 15 mm | 25 µg/mL (≈ 36.4 µM) | 12 mm | 25 µg/mL (≈ 36.4 µM) | 14 mm | 50 µg/mL (≈ 72.8 µM) | 16 mm | 25 µg/mL (≈ 36.4 µM) | 18 mm | 25 µg/mL (≈ 36.4 µM) | – |
| CCCCc1nc(Cl)c(C2CC(c3ccc(N)cc3)=NN2c2nc(-c3ccc(Cl)cc3)cs2)[nH]1 (centres undefined) | – | > 100 µg/mL | 14 mm | 25 µg/mL (≈ 48.9 µM) | – | > 100 µg/mL | 8 mm | 50 µg/mL (≈ 97.8 µM) | 10 mm | 50 µg/mL (≈ 97.8 µM) | 12 mm | 50 µg/mL (≈ 97.8 µM) | 10 mm | 50 µg/mL (≈ 97.8 µM) | – | > 100 µg/mL | 12 mm | 50 µg/mL (≈ 97.8 µM) | – |
| CN(C)[C@@H]1C(O)=C(C(N)=O)C(=O)[C@@]2(O)C(O)=C3C(=O)c4c(O)cccc4[C@@](C)(O)[C@H]3C[C@@H]12 [TETRACYCLINE] | – | – | – | – | – | – | 32 mm | 25 µg/mL (≈ 56.3 µM) | – | – | – | – | 30 mm | 25 µg/mL (≈ 56.3 µM) | 28 mm | 25 µg/mL (≈ 56.3 µM) | 30 mm | 25 µg/mL (≈ 56.3 µM) | – |
| CCCCc1nc(Cl)c(C2CC(c3cc(Cl)cc(Br)c3O)=NN2c2nc(-c3ccc(Cl)cc3)cs2)[nH]1 (centres undefined) | 10 mm | 50 µg/mL (≈ 79.9 µM) | 18 mm | 25 µg/mL (≈ 39.9 µM) | 16 mm | 25 µg/mL (≈ 39.9 µM) | 15 mm | 25 µg/mL (≈ 39.9 µM) | 16 mm | 25 µg/mL (≈ 39.9 µM) | 15 mm | 25 µg/mL (≈ 39.9 µM) | 16 mm | 25 µg/mL (≈ 39.9 µM) | 18 mm | 25 µg/mL (≈ 39.9 µM) | 21 mm | 25 µg/mL (≈ 39.9 µM) | – |
| CCCCc1nc(Cl)c(C2CC(c3cc(C)cc(Br)c3O)=NN2c2nc(-c3ccc(Cl)cc3)cs2)[nH]1 (centres undefined) | 9 mm | 50 µg/mL (≈ 82.6 µM) | 10 mm | 50 µg/mL (≈ 82.6 µM) | 12 mm | 25 µg/mL (≈ 41.3 µM) | 14 mm | 50 µg/mL (≈ 82.6 µM) | 13 mm | 50 µg/mL (≈ 82.6 µM) | 14 mm | 25 µg/mL (≈ 41.3 µM) | 12 mm | 50 µg/mL (≈ 82.6 µM) | 12 mm | 50 µg/mL (≈ 82.6 µM) | 16 mm | 25 µg/mL (≈ 41.3 µM) | – |
| CCCCc1nc(Cl)c(C2CC(c3cc(C)ccc3O)=NN2c2nc(-c3ccc(Cl)cc3)cs2)[nH]1 (centres undefined) | 11 mm | 50 µg/mL (≈ 95 µM) | 12 mm | 50 µg/mL (≈ 95 µM) | 10 mm | 50 µg/mL (≈ 95 µM) | 12 mm | 50 µg/mL (≈ 95 µM) | – | > 100 µg/mL | 8 mm | 50 µg/mL (≈ 95 µM) | – | > 100 µg/mL | – | > 100 µg/mL | 11 mm | 50 µg/mL (≈ 95 µM) | – |
| CCCCc1nc(Cl)c(C2CC(c3cc(Br)cc(Br)c3O)=NN2c2nc(-c3ccc(Cl)cc3)cs2)[nH]1 (centres undefined) | 14 mm | 25 µg/mL (≈ 37.3 µM) | 20 mm | 25 µg/mL (≈ 37.3 µM) | 20 mm | 25 µg/mL (≈ 37.3 µM) | 21 mm | 25 µg/mL (≈ 37.3 µM) | 18 mm | 25 µg/mL (≈ 37.3 µM) | 18 mm | 25 µg/mL (≈ 37.3 µM) | 18 mm | 25 µg/mL (≈ 37.3 µM) | 19 mm | 25 µg/mL (≈ 37.3 µM) | 22 mm | 25 µg/mL (≈ 37.3 µM) | – |
| CCCCc1nc(Cl)c(C2CC(c3cc(Cl)ccc3O)=NN2c2nc(-c3ccc(Cl)cc3)cs2)[nH]1 (centres undefined) | 15 mm | 25 µg/mL (≈ 45.7 µM) | 16 mm | 25 µg/mL (≈ 45.7 µM) | 16 mm | 25 µg/mL (≈ 45.7 µM) | 18 mm | 25 µg/mL (≈ 45.7 µM) | 12 mm | 25 µg/mL (≈ 45.7 µM) | 15 mm | 25 µg/mL (≈ 45.7 µM) | 16 mm | 25 µg/mL (≈ 45.7 µM) | 12 mm | 50 µg/mL (≈ 91.4 µM) | 18 mm | 25 µg/mL (≈ 45.7 µM) | – |
| CCCCc1nc(Cl)c(C2CC(c3cc(I)cc(I)c3O)=NN2c2nc(-c3ccc(Cl)cc3)cs2)[nH]1 (centres undefined) | 16 mm | 25 µg/mL (≈ 32.7 µM) | 19 mm | 25 µg/mL (≈ 32.7 µM) | 18 mm | 25 µg/mL (≈ 32.7 µM) | 20 mm | 25 µg/mL (≈ 32.7 µM) | 16 mm | 25 µg/mL (≈ 32.7 µM) | 20 mm | 25 µg/mL (≈ 32.7 µM) | 16 mm | 25 µg/mL (≈ 32.7 µM) | 18 mm | 25 µg/mL (≈ 32.7 µM) | 20 mm | 25 µg/mL (≈ 32.7 µM) | – |
| CCCCc1nc(Cl)c(C2CC(c3cc(Cl)cc(Cl)c3O)=NN2c2nc(-c3ccc(Cl)cc3)cs2)[nH]1 (centres undefined) | 15 mm | 25 µg/mL (≈ 43 µM) | 19 mm | 25 µg/mL (≈ 43 µM) | 16 mm | 25 µg/mL (≈ 43 µM) | 22 mm | 25 µg/mL (≈ 43 µM) | 18 mm | 25 µg/mL (≈ 43 µM) | 18 mm | 25 µg/mL (≈ 43 µM) | 16 mm | 25 µg/mL (≈ 43 µM) | 18 mm | 25 µg/mL (≈ 43 µM) | 21 mm | 25 µg/mL (≈ 43 µM) | – |
| CCCCc1nc(Cl)c(C2CC(c3cc(Cl)c(C)cc3O)=NN2c2nc(-c3ccc(Cl)cc3)cs2)[nH]1 (centres undefined) | 11 mm | 50 µg/mL (≈ 89.1 µM) | 12 mm | 50 µg/mL (≈ 89.1 µM) | – | > 100 µg/mL | – | > 100 µg/mL | 13 mm | 25 µg/mL (≈ 44.6 µM) | 14 mm | 25 µg/mL (≈ 44.6 µM) | 12 mm | 50 µg/mL (≈ 89.1 µM) | 9 mm | 50 µg/mL (≈ 89.1 µM) | 14 mm | 50 µg/mL (≈ 89.1 µM) | – |
| NYSTATIN | 16 mm | – | 18 mm | – | 18 mm | – | – | – | 16 mm | – | 18 mm | – | – | – | – | – | – | – | MIC (Fusarium verticillioides): 25 µg/mL; MIC (Aspergillus niger): 25 µg/mL; MIC (Candida albicans): 25 µg/mL; MIC (Penicillium chrysogenum): 25 µg/mL; MIC (Trichoderma viride): 25 µg/mL |
